{"data": "Experimental data from different studies", "effect on": "enzyme activity", "action": "inhibitor", "EGFR": "Epidermal growth factor receptor (EGFR, Homo sapiens, UniProt P00533)", "EGFR L858R/T790M": "Epidermal growth factor receptor (EGFR, Homo sapiens, UniProt P00533, L858R/T790M)", "EGFR T790M": "Epidermal growth factor receptor (EGFR, Homo sapiens, UniProt P00533, T790M)", "EGFR L858R": "Epidermal growth factor receptor (EGFR, Homo sapiens, UniProt P00533, L858R)", "note": "Each line is one published result; the experiments were not run side by side."}
{"SMILES": "CNc1cccc2cc(C(=O)Nc3ccc(C(=O)O)cc3)c(=O)[nH]c12", "target": "EGFR", "conditions": "10 µM", "inhibition [%]": -1.7}
{"SMILES": "CCC(=O)Nc1cc(Nc2nc(N3CCc4sccc4C3)c3cccnc3n2)c(OC)cc1N1CCN(CCO)CC1", "target": "EGFR L858R/T790M", "assay": "ELISA", "conditions": "0.1 µM", "inhibition [%]": 30.3}
{"SMILES": "COc1cc2ncnc(Nc3ccc(Oc4ccccc4)c(C)c3C)c2cc1OC", "target": "EGFR T790M", "conditions": "1 µM", "inhibition [%]": 22}
{"SMILES": "COc1cc(N(C)CCN(C)C)c(NC(=O)C=C(C)C)cc1Nc1nc(N2CCc3sccc3C2)c2sccc2n1", "target": "EGFR L858R/T790M", "assay": "ELISA", "conditions": "0.1 µM", "inhibition [%]": 19.5}
{"SMILES": "CN1CC(Oc2cnc(C#N)cc2-c2ccn3nc(NC(=O)C4CC4)cc3c2)C1", "target": "EGFR", "conditions": "1 µM", "inhibition [%]": -1}
{"SMILES": "CS(=O)(=O)Nc1cc(-c2ccc3ncnc(Nc4ccc(F)c(Cl)c4)c3c2)cnc1Cl", "target": "EGFR", "assay": "FRET", "conditions": "10 µM", "inhibition [%]": "90 to 100"}
{"SMILES": "C=CC(=O)Nc1cc(Nc2nccc(Nc3cc(Cl)c(F)cc3C(C)(C)O)n2)c(OC)cc1N1CC[C@@H](N(C)C)C1", "target": "EGFR", "conditions": "1 µM", "inhibition [%]": 76}
{"SMILES": "C=CC(=O)Nc1cc(Nc2nc(N3CCc4sccc4C3)c3cccnc3n2)c(OC)cc1N1CCC(N(C)C)CC1", "target": "EGFR L858R/T790M", "assay": "ELISA", "conditions": "0.1 µM", "inhibition [%]": 36}
{"SMILES": "CS(=O)(=O)Nc1cccc(-c2csc(NC(=O)CSc3nc4nccnc4c(=O)n3CCc3ccccc3)n2)c1", "target": "EGFR L858R", "conditions": "10 µM", "inhibition [%]": -1}
{"SMILES": "CN(C)C1CCN(CC#Cc2nn(C3CCCC3)c3nc(NCc4ccccc4)ncc23)C1 (stereo not shown)", "target": "EGFR", "assay": "FRET", "conditions": "1 µM", "inhibition [%]": 7}
{"SMILES": "CCC(=O)Nc1cc(Nc2nc(N3CCc4sccc4C3)c3cccnc3n2)c(OC)cc1N1CCOCC1", "target": "EGFR L858R/T790M", "assay": "ELISA", "conditions": "0.1 µM", "inhibition [%]": 7.6}
{"SMILES": "COCCOc1cc2ncnc(Nc3cccc(OCCn4ccnc4[N+](=O)[O-])c3)c2cc1OCCOC", "target": "EGFR", "assay": "FRET", "conditions": "1 µM", "inhibition [%]": 28}
{"SMILES": "CCC(=O)Nc1cc(Nc2nc(N3CCc4sccc4C3)c3cccnc3n2)c(OC)cc1N1CCN(C(C)=O)CC1", "target": "EGFR L858R/T790M", "assay": "ELISA", "conditions": "0.1 µM", "inhibition [%]": 10}
{"SMILES": "O=C(CSc1nc2nccnc2c(=O)n1CCc1ccccc1)Nc1nccs1", "target": "EGFR L858R", "conditions": "10 µM", "inhibition [%]": 1}
{"SMILES": "COc1cc(-c2cc(-c3ccc(N4CCNCC4)cc3)cnc2N)cc(OC)c1OC", "target": "EGFR T790M", "conditions": "1 µM", "inhibition [%]": 4}
{"SMILES": "COc1cc2ncnc(Nc3cccc(OCCn4ccnc4[N+](=O)[O-])c3)c2cc1OCCCN1CCOCC1", "target": "EGFR", "assay": "FRET", "conditions": "1 µM", "inhibition [%]": 30}
{"SMILES": "COc1cc2nccc(Oc3ccc(NC(=O)c4c5n(n(-c6ccc(F)cc6)c4=O)CCCC5)cc3)c2cc1OC", "target": "EGFR", "conditions": "0.1 µM", "inhibition [%]": -2}
{"SMILES": "COc1cc2ncnc(Nc3ccc(Oc4ccccc4)cc3C)c2cc1OC", "target": "EGFR T790M", "conditions": "1 µM", "inhibition [%]": 50}
{"SMILES": "C=CC(=O)Nc1cc(Nc2nc(N3CCc4sccc4C3)c3cccnc3n2)c(OC)cc1N1CCSCC1", "target": "EGFR L858R/T790M", "assay": "ELISA", "conditions": "0.1 µM", "inhibition [%]": 23.9}
{"SMILES": "CC/C(=N\\NC(=O)NCc1cccc(O)c1)c1ccc(O)c(C)c1O", "target": "Epidermal growth factor receptor (EGFR, Homo sapiens, UniProt P00533, del746-750)", "conditions": "0.1 µM", "inhibition [%]": -0.6}
{"SMILES": "C=CC(=O)Nc1cc(Nc2nc(N3CCc4sccc4C3)c3cccnc3n2)c(OC)cc1N1CCN(C(C)=O)CC1", "target": "EGFR L858R/T790M", "assay": "ELISA", "conditions": "0.1 µM", "inhibition [%]": 19.4}
{"SMILES": "CNCc1ccc(-c2cc(-c3nc(-c4ccc(S(=O)(=O)C(C)C)cc4)cnc3N)on2)cc1", "target": "EGFR", "conditions": "0.4 µM", "inhibition [%]": 0}
